Among the data in ChEMBL document CHEMBL3271971, “Antineoplastic and biochemical properties of arylsulfonylhydrazones of 2-formylpyridine N-oxide” (J Med Chem, 1976) are Survival, Activity and T/C values, retold here.

Data set [1] in a line: Antineoplastic activity against mouse S180A cells allografted in CD-1 mouse assessed as average survival at maximum effective dose administered qd for 6 days (reference value: 12.5 +/- 0.3 days). The class given is functional. In short, it runs like this:
(§1)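 Sarcoma 180 ascites cells were transplanted from a donor mouse bearing a 7-day tumour. Each agent was tested at 10–60 mg/kg/day, once daily for six consecutive days, starting 24 h after transplantation, in groups of 5–10 mice. Pooled untreated controls totalled 40 mice. Mice surviving beyond 50 days were counted as 50-day survivors, and body-weight change over therapy served as the toxicity index.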

The nature of data set [2]: Antineoplastic activity against mouse S180A cells allografted in CD-1 mouse assessed as maximum dose required for increase in mouse survival administered qd for 6 days. The class given is functional.
The test system of another data set is Mus musculus. Briefly: Toxicity in CD-1 mouse allografted with mouse S180A cells assessed as change in body weight at maximum effective dose administered qd for 6 days (reference value: 23.2%). The class given is organism-based. As to conditions: 144 h.
Data set [3] in a line: Antineoplastic activity against mouse S180A cells allografted in CD-1 mouse assessed as mouse survival at maximum effective dose administered qd for 6 days measured for 50 days relative to control. Format: functional. In short, it runs like this:
as §1

The nature of data set [4]: Antineoplastic activity against mouse S180A cells allografted in CD-1 mouse assessed as average survival at maximum effective dose administered qd for 6 days relative to control. The class given is functional. In short, it runs like this: as §1

As to `O=S(=O)(N/N=C/c1cccc[n+]1[O-])c1ccccc1`, the figures for the Survival in data set [1] and in data set [3] were 42.4 days and 40%, respectively. Moreover, the Activity was 40 mg/kg in data set [2] and -5.2% with Mus musculus. Besides, the T/C (as a rule, the result in the treated group divided by that in the control group, in per cent) in data set [4] was determined as 339%.
The like results for `Cc1ccc(S(=O)(=O)N/N=C/c2ccc[n+]([O-])c2)cc1` were, in that order, 13.6 days, 0%, 60 mg/kg, 0% and 109%.
`Cc1ccc(S(=O)(=O)N/N=C/c2cc[n+]([O-])cc2)cc1`: the Survival came to 15.4 days in data set [1] and 0% in data set [3]. Besides, the Activity is 60 mg/kg in data set [2] and 17.7% with Mus musculus. The T/C in data set [4] was determined as 123%.
As for `CS(=O)(=O)N/N=C/c1cccc[n+]1[O-]`, the Survival in data set [1] is 15.4 days; in data set [3] it was 0%. The Activity in data set [2] is 60 mg/kg; in the data set on Mus musculus, 20%. In data set [4], the T/C worked out at 123%.
On the same counts, the results for `O=S(=O)(Cc1ccccc1)N/N=C/c1cccc[n+]1[O-]` are 35.2 days, 40%, 40 mg/kg, -0.3% and 282%.
The like results for `Cc1ccc(C(=O)N/N=C/c2cccc[n+]2[O-])cc1` were, in that order, 11.2 days, 0%, 60 mg/kg, 10.2% and 90%.
For the molecule `Cc1ccc(S(=O)(=O)N/N=C/c2ccccn2)cc1`, the Survival in data set [1] was found to be 15.4 days; in data set [3], 0%. In addition, the Activity was found to be 10 mg/kg in data set [2] and 20.1% with Mus musculus. In addition, in data set [4], the T/C is on record as 123%.
With `Cc1ccc(S(=O)(=O)N/N=C/c2cccnc2)cc1`, the figures for the Survival in data set [1] and in data set [3] were 13.2 days and 0%, respectively. Further, the values for the Activity (in data set [2]; with Mus musculus) were 60 mg/kg and 12.6%, respectively. Also, the T/C in data set [4] is reported as 106%.
The like results for `O=S(=O)(Cc1ccccc1)N/N=C/c1ccncc1` were, in that order, 21.2 days, 0%, 60 mg/kg, -3.3% and 169%.
The like results for `CS(=O)(=O)N/N=C/c1ccncc1` were, in that order, 13.4 days, 0%, 20 mg/kg, 18.6% and 107%.
On the same counts, the results for `Cc1ccc(C(=O)N/N=C/c2ccccn2)cc1` are 11.8 days, 0%, 60 mg/kg, 17.4% and 94%.
Regarding `Cc1ccc(S(=O)(=O)N/N=C/c2ccccc2[N+](=O)[O-])cc1`, the results for the Survival in data set [1] and in data set [3] were 13.2 days and 0%, respectively. Also, the Activity came to 60 mg/kg in data set [2] and 2.1% with Mus musculus. In data set [4], the T/C came to 105%.
Take `O=S(=O)(N/N=C/c1ccc2ccccc2[n+]1[O-])c1ccccc1`: the Survival in data set [1] was determined as 13.6 days; in data set [3] it was 0%. The Activity in data set [2] stood at 20 mg/kg; in the data set with Mus musculus, 2.6%. Further, in data set [4], the T/C is 109%.
On the same counts, the results for `O=S(=O)(N/N=C/c1c2ccccc2cc[n+]1[O-])c1ccccc1` are 13.4 days, 0%, 10 mg/kg, 1.6% and 107%.
On the same counts, the results for `Cc1ccc(S(=O)(=O)N/N=C/c2ccncc2)cc1` are 28.2 days, 10%, 60 mg/kg, -0.9% and 226%.
The like results for `Cc1ccc(S(=O)(=O)N/N=C/c2ccccc2)cc1` were, in that order, 14.4 days, 0%, 20 mg/kg, 15.1% and 115%.
